Calls of active or inactive are those of the source. The calls are words filed in the database; no cut-off is given here.
Tests used:
HUVEC [1] = assay: Antiinflammatory activity in HUVEC assessed as inhibition of TNF-alpha-induced VCAM1 expression incubated for 1 hr prior to TNF-alpha challenge measured after overnight incubation by enzyme immunoassay method; type: functional, Homo sapiens
Method in brief: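 Confluent HUVECs in 96-well plates were pre-treated 1 h with compound (25 µM), then stimulated with TNF-α 10 ng/mL overnight. Cell-surface VCAM-1 was measured by cell-surface enzyme immunoassay. Three independent experiments, each with n = 8 replicates.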

HUVEC [2] = assay: Cytotoxicity against HUVEC assessed as cell viability up to 50 uM after 24 to 72 hrs by WST-1 assay; type: cell-based; settings: human
Method in brief: (§1)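 HUVECs were exposed to compound (10, 25, 50 µM; 0.1% DMSO vehicle) for 24 h or 72 h. WST-1 premix was added for a further 2 h, and formazan absorbance was read at 450 nm as a measure of mitochondrial dehydrogenase activity. Three independent experiments, each with n = 6 replicates.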

HUVEC [3] = assay: Cytotoxicity against HUVEC assessed as cell viability at 10 uM after 24 to 72 hrs by WST-1 assay relative to untreated control; type: cell-based; settings: human
Method in brief: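 HUVECs (used up to fifth passage from primary culture) in 96-well plates exposed to compound for 24 h or 72 h, DMSO final ≤0.1% as vehicle; WST-1 premix added for further 2 h, absorbance at 450 nm; viability relative to untreated cells. Morphology also checked by phase-contrast microscopy. Mean of three independent experiments, each n = 6 replicates.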

HUVEC [4] = assay: Cytotoxicity against HUVEC assessed as cell detachment at 10 to 50 uM after 72 hrs by phase-contrast microscopy; type: cell-based; settings: human
Method in brief: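 After 72 h of treatment with compound at concentrations up to 50 µM, HUVEC morphology was examined by phase-contrast microscopy.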

HUVEC [5] = assay: Cytotoxicity against HUVEC assessed as cell viability at 10 to 50 uM after 24 to 72 hrs by WST-1 assay relative to untreated control; type: cell-based; settings: human; method in brief: as §1
HUVEC [6] = assay: Effect on PMA-induced COX-2 protein expression in HUVEC at 1 to 25 uM incubated for 1 hr prior to PMA challenge measured after overnight incubation by EIA assay relative to control; type: ADME, cell-based; settings: human
Method in brief: (§2)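 Cells were pre-treated 1 h with compound, then stimulated overnight with PMA 10 nM, TNF-α 10 ng/mL (HUVECs) or PDGF-BB 20 ng/mL (HAoSMCs). Monolayers were fixed and permeabilized in cold acetone on ice for 2 min. They were probed with goat anti-COX-2 and then HRP anti-goat IgG, developed with TMB for 30 min, stopped with 0.18 M H2SO4, and read at 450 nm. Three experiments, n = 6 each.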

Homo sapiens [7] = species on record: Homo sapiens; assay: Inhibition of PMA-induced COX-2 mRNA expression in HAoSMC at 1 to 25 uM incubated for 1 hr prior to PMA challenge measured after overnight incubation by RT-PCR analysis relative to control; type: functional
Method in brief: (§3)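 Confluent cells (HAoSMCs at passages 20–30, HUVECs up to fifth passage) were pre-treated 1 h with compound (1, 10, 25 µM) or 0.1% DMSO, then stimulated with PMA 10 nM, PDGF-BB 20 ng/mL or TNF-α 10 ng/mL overnight. Total RNA was extracted and RT-PCR run with GAPDH co-amplified. Bands were quantified by densitometry and normalized to GAPDH. Three determinations.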

Homo sapiens [8] = species on record: Homo sapiens; assay: Inhibition of PDGF-BB-induced COX-2 mRNA expression in HAoSMC at 1 to 25 uM incubated for 1 hr prior to PDGF-BB challenge measured after overnight incubation by RT-PCR analysis relative to control; type: functional; method in brief: as §3
[9] = biological target: T1, Prostaglandin G/H synthase 2 (Homo sapiens) (UniProt P35354); assay: Inhibition of COX2 in HAoSMC assessed as PMA-induced PGE2 production at 1 to 25 uM incubated for 1 hr prior to PMA challenge measured after overnight incubation by competitive enzyme immunoassay
T1 sequence (whole entry): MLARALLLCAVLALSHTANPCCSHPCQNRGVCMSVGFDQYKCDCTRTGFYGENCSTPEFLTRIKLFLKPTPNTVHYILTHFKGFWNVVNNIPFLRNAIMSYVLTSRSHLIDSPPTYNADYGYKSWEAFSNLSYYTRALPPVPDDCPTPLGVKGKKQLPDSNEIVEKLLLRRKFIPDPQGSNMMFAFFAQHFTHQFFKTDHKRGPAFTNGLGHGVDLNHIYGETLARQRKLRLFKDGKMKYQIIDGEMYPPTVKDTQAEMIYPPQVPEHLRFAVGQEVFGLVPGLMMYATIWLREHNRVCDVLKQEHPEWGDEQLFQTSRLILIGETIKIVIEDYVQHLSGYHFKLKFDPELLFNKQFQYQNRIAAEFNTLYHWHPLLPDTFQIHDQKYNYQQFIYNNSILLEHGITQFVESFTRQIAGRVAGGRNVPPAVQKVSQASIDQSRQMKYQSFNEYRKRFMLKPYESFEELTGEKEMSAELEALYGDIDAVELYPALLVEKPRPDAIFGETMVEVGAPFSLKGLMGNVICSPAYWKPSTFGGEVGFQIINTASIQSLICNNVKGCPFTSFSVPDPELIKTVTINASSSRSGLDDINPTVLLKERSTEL
Method in brief: (§4)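 Cells were pre-treated 1 h with compound (1–25 µM), then stimulated overnight with PMA 10 nM (HAoSMCs) or TNF-α 10 ng/mL (HUVECs). Conditioned medium was centrifuged, and PGE2 and PGI2 (as 6-keto-PGF1α) were measured by competitive EIA in pg/mL. Three independent experiments in duplicate.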

HUVEC [10] = assay: Effect on PMA-induced COX-2 mRNA expression in HUVEC at 1 to 25 uM incubated for 1 hr prior to PMA challenge measured after overnight incubation by RT-PCR analysis relative to control; type: ADME, cell-based; settings: human; method in brief: as §3
HUVEC [11] = assay: Antiinflammatory activity in HUVEC assessed as reduction in TNF-alpha-induced VCAM1 mRNA expression at 10 to 25 uM incubated for 1 hr prior to TNF-alpha challenge measured after 4 hrs by RT-PCR analysis relative to control; type: functional, cell-based; settings: Homo sapiens
Method in brief: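 HUVECs were pre-treated 1 h with compound, then exposed to TNF-α 10 ng/mL for 4 h. Total RNA was extracted and VCAM-1 with GAPDH amplified by RT-PCR (VCAM-1 30 cycles, 55 °C annealing). Bands were quantified by densitometry and normalized to GAPDH. Mean ± SEM of three determinations.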

[12] = biological target: T1, Prostaglandin G/H synthase 2 (Homo sapiens); assay: Inhibition of COX2 in HUVEC assessed as TNF-alpha-induced PGE2 production at 1 to 25 uM incubated for 1 hr prior to TNF-alpha challenge measured after overnight incubation by competitive enzyme immunoassay; method in brief: as §4
HUVEC [13] = assay: Effect on TNF-alpha-induced COX-2 mRNA expression in HUVEC at 1 to 25 uM incubated for 1 hr prior to TNF-alpha challenge measured after overnight incubation by RT-PCR analysis relative to control; type: ADME, cell-based; settings: human; method in brief: as §3
[14] = biological target: T1, Prostaglandin G/H synthase 2 (Homo sapiens); assay: Inhibition of COX2 in HUVEC assessed as TNF-alpha-induced PGI2 production at 1 to 25 uM incubated for 1 hr prior to TNF-alpha challenge measured after overnight incubation by competitive enzyme immunoassay; method in brief: as §4
HUVEC [15] = assay: Effect on TNF-alpha-induced COX-2 protein expression in HUVEC at 1 to 25 uM incubated for 1 hr prior to TNF-alpha challenge measured after overnight incubation by EIA assay relative to control; type: ADME, cell-based; settings: human; method in brief: as §2
Homo sapiens [16] = species on record: Homo sapiens; assay: Inhibition of PDGF-BB-induced COX-2 protein expression in HAoSMC incubated for 1 hr prior to PDGF-BB challenge measured after overnight incubation by EIA assay relative to control; type: functional; method in brief: as §2
[17] = biological target: Matrix metalloproteinase-9 (Homo sapiens) (UniProt P14780); assay: Inhibition of PMA-induced MMP9 activity in HAoSMC at 25 uM after 24 hrs by gelatin zymography relative to control
Chain of Matrix metalloproteinase-9 (Homo sapiens) (P14780 whole entry): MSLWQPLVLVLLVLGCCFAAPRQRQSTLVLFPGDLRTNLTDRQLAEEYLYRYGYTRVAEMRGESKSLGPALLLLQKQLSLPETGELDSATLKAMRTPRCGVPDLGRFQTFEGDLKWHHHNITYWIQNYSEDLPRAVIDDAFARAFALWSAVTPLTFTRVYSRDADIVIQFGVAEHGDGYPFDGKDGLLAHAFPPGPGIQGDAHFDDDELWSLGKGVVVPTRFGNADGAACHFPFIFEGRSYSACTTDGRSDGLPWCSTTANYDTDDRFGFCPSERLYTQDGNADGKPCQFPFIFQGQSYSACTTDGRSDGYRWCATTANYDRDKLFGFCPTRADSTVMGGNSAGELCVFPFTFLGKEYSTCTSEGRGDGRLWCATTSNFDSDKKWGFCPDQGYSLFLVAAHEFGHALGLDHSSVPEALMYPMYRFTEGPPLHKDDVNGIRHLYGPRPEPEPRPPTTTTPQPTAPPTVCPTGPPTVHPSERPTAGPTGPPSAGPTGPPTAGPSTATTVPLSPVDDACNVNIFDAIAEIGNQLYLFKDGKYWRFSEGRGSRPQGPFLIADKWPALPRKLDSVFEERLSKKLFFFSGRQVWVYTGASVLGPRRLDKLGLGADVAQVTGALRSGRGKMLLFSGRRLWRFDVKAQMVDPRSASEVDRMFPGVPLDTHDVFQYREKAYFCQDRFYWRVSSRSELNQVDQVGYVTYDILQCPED
Method in brief: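 HAoSMCs were treated with PMA 10 nM in serum-free medium, with or without compound (10, 25 µM), for 24 h. Conditioned medium ([…]) was run on 11% SDS-PAGE containing 0.1% gelatin at 125 V and 4 °C. Gels were washed in Triton X-100, incubated 24 h at 37 °C in Tris pH 7.5/CaCl2 buffer, and Coomassie-stained. Lysis bands were quantified by densitometry.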

Homo sapiens [18] = species on record: Homo sapiens; assay: Cytotoxicity against HAoSMC assessed as inhibition of PDGF-BB-induced cell growth incubated for 1 hr prior to PDGF-BB challenge measured after 48 hrs by BrdU incorporation assay; type: functional
Method in brief: (§5)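 Cells at about 70% confluence were serum-starved overnight, pre-treated 1 h with compound (1–25 µM), then grown with or without PDGF-BB (HAoSMCs) or ECGF (HUVECs), each at 20 ng/mL, for 48 h. Cells were BrdU-labelled, fixed and immunostained, and absorbance was read at 450 nm. Three experiments, n = 8 each.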

HUVEC [19] = assay: Cytotoxicity against HUVEC at 1 to 25 uM after 48 hrs by BrdU incorporation assay relative to untreated control; settings: human
Homo sapiens [20] = species on record: Homo sapiens; assay: Antiinflammatory activity in HAoSMC assessed as inhibition of PMA-induced MMP-9 mRNA expression at 10 to 25 uM incubated for 1 hr prior to PMA challenge measured after overnight incubation by RT-PCR analysis; type: functional; method in brief: as §3
Homo sapiens [21] = species on record: Homo sapiens; assay: Inhibition of PMA-induced COX-2 protein expression in HAoSMC at 1 to 25 uM incubated for 1 hr prior to PMA challenge measured after overnight incubation by EIA assay relative to control; type: functional; method in brief: as §2
HUVEC [22] = assay: Cytotoxicity against HUVEC assessed as inhibition of ECGF-induced cell growth at 1 to 25 uM incubated for 1 hr prior to ECGF challenge measured after 48 hrs by BrdU incorporation assay relative to control; type: cell-based; settings: human; method in brief: as §5

SMILES	inhibition (INH) (HUVEC [1])	Activity (HUVEC [2])	Activity (HUVEC [4])	Activity (HUVEC [5])	also measured
COc1ccc(-c2nc3ccccn3c(=O)c2-c2ccccc2)cc1	8.9%	Non-toxic			
COc1ccc(-c2c(-c3ccccc3)nc3ccccn3c2=O)cc1OC	12%	Non-toxic			
COc1ccc(-c2nc3ccccn3c(=O)c2-c2ccc(OC)cc2)cc1	9.6%	Non-toxic			
COc1ccc(-c2nc3ccccn3c(=O)c2-c2ccc(OC)c(OC)c2)cc1	15%	Non-toxic			
COc1ccc(-c2c(-c3ccccc3)nc3ccccn3c2=O)cc1	12%	Non-toxic			
O=c1cc(-c2ccc(O)cc2)oc2cc(O)cc(O)c12 [APIGENIN]			Toxic	Toxic	Activity (HUVEC [3]): Toxic
O=c1c(-c2ccccc2)c(-c2ccccc2)nc2ccccn12	8.5%	Non-toxic			
O=c1c(O)c(-c2ccc(O)c(O)c2)oc2cc(O)cc(O)c12 [QUERCETIN]			Toxic	Toxic	Activity (HUVEC [3]): Toxic
COc1ccc(-c2c(-c3ccc(OC)c(OC)c3)nc3ccccn3c2=O)cc1	10.3%	Non-toxic			
COc1ccc(-c2nc3ccccn3c(=O)c2-c2ccccc2)cc1OC	37%	Non-toxic	Non-toxic	Non-toxic	Activity (HUVEC [6]): Non-toxic; inhibition (Homo sapiens [7]): Active; inhibition (HUVEC [1]; Homo sapiens): Dose-dependent effect; inhibition (Homo sapiens [8]): Active; inhibition [9]: Active; Activity (HUVEC [10]): Non-toxic; inhibition (HUVEC [11]): Active; inhibition [12]: inactive; Activity (HUVEC [13]): Non-toxic; inhibition [14]: inactive; Activity (HUVEC [15]): Non-toxic; inhibition (Homo sapiens [16]): Dose-dependent effect; inhibition [17]: Active; inhibition (Homo sapiens [18]): Dose-dependent effect; Activity (HUVEC [19]): Non-toxic; inhibition (Homo sapiens [20]): Active; inhibition (Homo sapiens [21]): Active; Activity (HUVEC [22]): Non-toxic
